PubChem BioAssay
Active and inactive are the calls of the source.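 Rule for the calls, unless noted: active = fluorescence slope higher than the sample average by over 3 SD (cut at about -0.22 in these data, passing the limit was not always enough); inactive = the rest.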

Legend:
[1] = inhibitors of TNFa-induced NFkB p65 translocation, primary screen, imaging, HUVEC, MLSMR starter and 10KST1 sets (AID 438;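 active = inhibition above 20% together with a positive visual image hit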;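 note: compound added about 3h40 before a 20 min TNFalpha stimulation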;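 for inhibition: signal is the nuclear over cytoplasmic p65 intensity ratio per well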); details: HUVEC TNFa-induced p65 nuclear translocation; cell count: measured here: nuclei count (cytotoxicity indicator), at 2.08 µM; inhibition: at 2 µM, stronger effect = higher value, 0% TNFa-plus-vehicle, 100% no-TNFa wells
[2] = endothelial E-selectin expression blockers – imaging, HUVEC, immunofluorescence, MLSMR starter and 10KST1 sets, primary screen (AID 487;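 active = visually confirmed hit in the image check and inhibition above 20%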;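 for inhibition: signal is fraction of cell area covered by stained E-selectin grains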;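 for nuclei count: 100% = median nuclei count of all wells on the same plate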); details: HUVEC TNFalpha-induced E-selectin immunofluorescence imaging, at 2 µM; inhibition: stronger effect = higher value; nuclei count: measured here: cell number, toxicity
[3] = Primary imaging screen for DUSP6 inhibitors that restore phospho-Erk in transfected HeLa cells, chemical complementation (AID 609;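 active = compounds giving at least 50% inhibition in the cell-based MKP-3 phosphatase rescue imaging test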;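 for inhibition: phospho-Erk level distribution per well compared with pooled transfected vehicle control wells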); details: HeLa MKP-3 transfected, phospho-Erk imaging KS statistic, at 10 µM, cells stimulated with TPA for 15 min
[4] = target: Dual specificity protein phosphatase 6 (Homo sapiens) (UniProt Q16828); assay: as above; details: HeLa MKP-3 transfected, phospho-Erk imaging KS statistic; at 10 µM; stronger effect = higher value; cells stimulated with TPA for 15 min
[5] = target: Voltage-gated potassium channel subunit beta-2 (Rattus norvegicus) (UniProt P62483); assay: inhibitors of rat Kvbeta2 reductase activity – biochemical, NADPH fluorescence, primary screen (AID 622); details: recombinant KvBeta, 4-cyanobenzaldehyde reduction, at 10 µM, stronger effect = higher value;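 note: slope of raw intensity against log time taken from 70 to 1610 s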
[6] = target: Voltage-gated potassium channel subunit beta-2 (Rattus norvegicus) (UniProt P62483); assay: enhancers of rat Kvbeta2 NADPH turnover – biochemical, NADPH fluorescence, primary screen (AID 623;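 active = NADPH fluorescence slope more negative than the mean of all samples by about 3 SD, 99.7% confidence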;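 note: fluorescence intensity change per second fitted from 20 to 320 s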); details: Recombinant KvBeta, NADPH fluorescence decrease slope, 10 min; at 10 µM; stronger effect = lower value
[7] = target: Muscarinic acetylcholine receptor M4 (Homo sapiens) (UniProt P08173); assay: M4-linked GIRK flux change, two-sided – cell-based, HEK293 M4/GIRK, thallium flux, BTC-AM, M4 allosteric agonist project, primary screen (AID 625;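 active = fluorescence slope after compound addition differing from the mean of all tested samples at 99.7% confidence, mostly higher but some lower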;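 note: thallium influx through GIRK channels coupled to M4 in HEK293 cells with BTC-AM dye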); details: at 10 µM, actives lie on both sides
Outline: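 Material – HEK293 cells with M4 receptor and GIRK channels · Buffer or medium – pH 7.3 thallium assay buffer · Doses – one dose, 10 µM final · Timing – cells overnight at 37 °C, BTC-AM loading 1 h, reads 2 min total · Measured by – kinetic fluorescence with BTC-AM dye · Controls – carbachol and DMSO controls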

[8] = inhibitors of larval lipid processing in zebrafish, primary screen, whole organism, PED6 fluorescence, gall bladder and intestine (AID 686;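 active = a full or partial loss of lipid-probe fluorescence in the fish gall bladder, intestine or both, judged by eye; inactive = no fluorescence loss, or compound toxic to the fish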;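 note: larvae 5 to 7 days old with five fish per well; signal comes from phospholipase A2 cleavage of quenched PED6 carried via bile; overnight exposure to compound and PED6 before scoring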); details: Zebrafish larvae PED6 lipid processing, fluorescence scoring; screened at 20 µM (by protocol)
Outline: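 system = live zebrafish larvae aged 5-7 days, whole organism | probe or stimulus = ingested quenched lipid PED6 at 100 nM | doses = 20 µM single dose | timing = overnight exposure | detection = fluorescence microscopy with visual scoring of gall bladder and intestine | read-out = visual per-well fluorescence inhibition score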

[9] = loss of swimming-algae plug formation – whole organism, Chlamydomonas reinhardtii, WT vs cilia-less mutant, absorbance, 96-well, primary screen (AID 463189;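 active = inhibition at or above 50% relative to wild type and mutant plate controls; inactive = inhibition below 50%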;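 note: 0% = wild type cc124 cells in DMSO and 100% = ciliumless bld1 mutant cells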); details: Chlamydomonas reinhardtii gravitaxis, OD600 absorbance, 2 days; at 10 µM; stronger effect = higher value
[10] = measured here: cell density z-score
[11] = measured here: nuclear c-Myc green intensity z-score
[12] = measured here: nuclear pErk red intensity z-score, stronger effect = higher value

Dual specificity protein phosphatase 6 (Homo sapiens), sequence (Q16828 whole entry, looked up): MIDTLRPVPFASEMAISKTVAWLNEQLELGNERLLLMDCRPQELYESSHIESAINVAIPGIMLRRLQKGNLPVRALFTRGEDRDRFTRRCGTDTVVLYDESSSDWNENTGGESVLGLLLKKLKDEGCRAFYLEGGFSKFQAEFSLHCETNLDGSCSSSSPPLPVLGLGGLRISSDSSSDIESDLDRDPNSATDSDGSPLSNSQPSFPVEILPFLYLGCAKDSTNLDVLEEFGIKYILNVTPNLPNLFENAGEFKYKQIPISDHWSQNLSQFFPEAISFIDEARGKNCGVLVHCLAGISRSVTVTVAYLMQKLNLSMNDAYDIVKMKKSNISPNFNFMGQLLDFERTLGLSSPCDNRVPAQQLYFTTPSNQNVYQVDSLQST
Muscarinic acetylcholine receptor M4 (Homo sapiens), sequence (P08173 whole entry, looked up): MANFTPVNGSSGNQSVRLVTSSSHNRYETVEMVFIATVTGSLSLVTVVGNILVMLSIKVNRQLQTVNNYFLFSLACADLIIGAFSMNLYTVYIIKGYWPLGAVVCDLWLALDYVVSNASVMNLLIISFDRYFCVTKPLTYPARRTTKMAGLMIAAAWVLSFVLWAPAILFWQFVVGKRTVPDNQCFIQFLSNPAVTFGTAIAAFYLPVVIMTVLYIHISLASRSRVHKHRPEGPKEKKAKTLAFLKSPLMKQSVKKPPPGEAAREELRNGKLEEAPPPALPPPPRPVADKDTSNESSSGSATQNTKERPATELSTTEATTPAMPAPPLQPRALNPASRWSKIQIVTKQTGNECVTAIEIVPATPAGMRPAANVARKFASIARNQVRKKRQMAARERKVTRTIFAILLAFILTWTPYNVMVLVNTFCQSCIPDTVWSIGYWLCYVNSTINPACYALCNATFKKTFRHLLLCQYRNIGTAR
Voltage-gated potassium channel subunit beta-2 (Rattus norvegicus), sequence (P62483 whole entry, looked up): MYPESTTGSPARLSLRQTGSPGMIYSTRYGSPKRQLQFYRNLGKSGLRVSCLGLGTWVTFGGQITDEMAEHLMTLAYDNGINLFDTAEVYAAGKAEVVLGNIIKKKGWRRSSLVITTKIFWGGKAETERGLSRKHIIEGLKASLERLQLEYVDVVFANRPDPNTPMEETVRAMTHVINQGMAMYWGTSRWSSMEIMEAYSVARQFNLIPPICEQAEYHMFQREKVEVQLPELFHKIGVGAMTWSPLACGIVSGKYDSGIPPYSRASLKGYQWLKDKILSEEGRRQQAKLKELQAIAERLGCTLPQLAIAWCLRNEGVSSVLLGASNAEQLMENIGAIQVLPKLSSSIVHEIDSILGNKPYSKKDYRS

| Compound | cell count [1] | inhibition [1] | inhibition [2] | nuclei count [2] [%] | z-score [3, 10] | z-score [3, 11] | z-score [3, 12] | inhibition [4] | fluorescence slope [5] | NADPH fluorescence slope [6] | fluorescence slope [7] | outcome [8] | inhibition [9] |
| --- | --- | --- | --- | --- | --- | --- | --- | --- | --- | --- | --- | --- | --- |
| CC1(C)CC(=O)C2=C(C1)OC(N)=C(C#N)C21C(=O)N(CN2CCOCC2)c2ccccc21 (stereo not given) | 371 | -2.9% (inactive) | -122% (inactive) | 138 | 0.502 | -1.1 | -1.15 | 19.4% (inactive) | -0.479 (inactive) | -3.3e-05 (inactive) | 0.00562 (inactive) | inactive | 36.4% (inactive) |
| CCc1nc(N2CCN(C(=O)c3ccccc3)CC2)c(C#N)c2c1COC(C)(C)C2 | 548 | 2% (inactive) | -77.4% (inactive) | 113 | -0.584 | 0.135 | 0.894 | 3.42% (inactive) | -0.474 (inactive) | 6.5e-05 (inactive) | 0.00455 (inactive) | inactive | 5.51% (inactive) |
| Cc1c(Cl)cccc1N1C(=O)C2ON(c3ccccc3)C(c3cccnc3)C2C1=O (stereo not given) | 542 | -6.8% (inactive) | 9.6% (inactive) | 83.2 | 0.393 | 0.964 | -1.74 | 6.04% (inactive) | -0.497 (inactive) | -1.3e-05 (inactive) | 0.00557 (inactive) | inactive | 20% (inactive) |
| Cn1c(=O)c2c(nc(NCc3ccco3)n2CCc2ccccc2)n(C)c1=O | 605 | 6% (inactive) | -74.4% (inactive) | 121 | -0.322 | -0.952 | 1.19 | 1.98% (inactive) | -0.524 (inactive) | -6e-05 (inactive) | 0.00721 (inactive) | inactive | 33.1% (inactive) |
| COC(=O)C(NC(=O)c1ccccc1)(Nc1nc(C)cs1)C(F)(F)F (stereo not given) | 687 | -8.5% (inactive) | -24.1% (inactive) | 152 | -0.446 | -1.08 | 0.594 | 10.9% (inactive) | -0.481 (inactive) | -3.9e-05 (inactive) | 0.00439 (inactive) | inactive | 11.6% (inactive) |
| Cc1cc(=O)oc2ccc(OCC(=O)N3CCc4ccccc43)cc12 | 630 | -1.2% (inactive) | -32.9% (inactive) | 180 | -1.93 | 0.803 | 1.57 | -2.29% (inactive) | -0.478 (inactive) | -7.1e-05 (inactive) | 0.00705 (inactive) | inactive | 1.65% (inactive) |
| CCCCCSc1nc(C)c(CC(=O)O)c(=O)[nH]1 | 400 | -8.8% (inactive) | -27.1% (inactive) | 114 | 0.718 | -0.507 | -1.88 | 1.04% (inactive) | -0.477 (inactive) | -5.1e-06 (inactive) | 0.00563 (inactive) | inactive | 34.5% (inactive) |
| c1nc(NC2CCCCC2)c2[nH]cnc2n1 | 743 | -1.9% (inactive) | -76.5% (inactive) | 168 | -1.06 | 0.0486 | -0.156 | 9.91% (inactive) | -0.483 (inactive) | -6.4e-05 (inactive) | 0.00575 (inactive) | inactive | 3.23% (inactive) |
| COc1ccc(CCn2c(C)cc3c(c2=O)C(c2ccc4c(c2)OCO4)C(C#N)=C(N)O3)cc1OC (stereo not given) | 697 | -0.5% (inactive) | -141% (inactive) | 170 | 1.12 | 0.0675 | -1.33 | 9.61% (inactive) | -0.468 (inactive) | -4.4e-05 (inactive) | 0.00505 (inactive) | inactive | 5.67% (inactive) |
| CCCCOC(=O)CSC1=C(C#N)C(c2ccc3c(c2)OCO3)CC(=O)N1 (stereo not given) | 650 | -12.5% (inactive) | -163% (inactive) | 155 | 1.99 | 0.113 | -0.175 | 8.31% (inactive) | -0.5 (inactive) | -8.3e-05 (inactive) | 0.00598 (inactive) | inactive | 4.75% (inactive) |
| Cc1ccc(-c2nnc(-c3ccccc3)o2)cc1Br | 570 | -3.8% (inactive) | 33% (inactive) | 98.9 | -0.752 | 0.492 | -1.02 | 1.63% (inactive) | -0.564 (inactive) | 6e-06 (inactive) | 0.00616 (inactive) | inactive | 2.02% (inactive) |
| Nc1c2c(nc3ccccc13)N(C1CCCCC1)CC2 | 670 | 21.3% (inactive) | 7.4% (inactive) | 98.7 | -0.086 | 0.000792 | -0.245 | -15.1% (inactive) | -0.46 (inactive) | -2.9e-05 (inactive) | 0.00444 (inactive) | inactive | 62.2% (active) |
| CC1N(O)C(c2ccc(Cl)cc2Cl)N(O)C1(C)C (stereo not given) | 482 | 1.9% (inactive) | -3.5% (inactive) | 94.1 | -0.283 | -1.5 | 1.54 | 7.93% (inactive) | -0.347 (inactive) | 9.2e-07 (inactive) | 0.00632 (inactive) | inactive | 43.1% (inactive) |
| Cc1c(C2CC(=O)N(c3ccccc3)C2=O)[nH]n(-c2ccccc2)c1=O (stereo not given) | 618 | 4.4% (inactive) | -97.6% (inactive) | 143 | -1.05 | 0.971 | 0.084 | -7.86% (inactive) | -0.488 (inactive) | -5.3e-05 (inactive) | 0.00493 (inactive) | inactive | 6.43% (inactive) |
| COc1ccc(OC)c(C2/C(=C(/O)c3ccccc3)C(=O)C(=O)N2Cc2ccco2)c1 (stereo not given) | 675 | -11.7% (inactive) | -58% (inactive) | 169 | 0.317 | -0.841 | 0.437 | -11.4% (inactive) | -0.522 (inactive) | -2.7e-05 (inactive) | 0.00485 (inactive) | inactive | 5.53% (inactive) |
| COC(=O)CSc1nc(N)nc(C)c1Br | 688 | -10% (inactive) | 23.8% (inactive) | 150 | 0.424 | 0.473 | 0.0816 | -3.95% (inactive) | -0.429 (inactive) | -3.4e-05 (inactive) | 0.00418 (inactive) | inactive | -4.73% (inactive) |
| Cc1cccc(-n2ncc3c(NCc4ccco4)ncnc32)c1 | 648 | -12.5% (inactive) | -84.2% (inactive) | 165 | 0.86 | -0.2 | -0.239 | 11.4% (inactive) | -0.385 (inactive) | -4.7e-05 (inactive) | 0.00641 (inactive) | inactive | 2.88% (inactive) |
| O=S(=O)(c1cccc(-c2csc(-c3ccccc3)n2)c1)N1CCOCC1 | 681 | -6% (inactive) | 21.6% (inactive) | 172 | -0.667 | -0.235 | -0.477 | -2.29% (inactive) | -0.452 (inactive) | -5.8e-05 (inactive) | 0.00515 (inactive) | inactive | 25.2% (inactive) |
| CC(C)CN1C(=O)c2ccc(C(=O)Nc3ccccn3)cc2C1=O | 669 | -5.4% (inactive) | 50% (inactive) | 136 | -1.42 | 1.32 | -0.345 | -11.4% (inactive) | -0.495 (inactive) | -4.7e-05 (inactive) | 0.00831 (inactive) | inactive | -7.05% (inactive) |
| Cc1ccc(C(=O)NCC(C)(C)O)cc1 | 554 | -5.3% (inactive) | -1.3% (inactive) | 87.7 | -0.652 | -0.297 | -0.959 | -3.95% (inactive) | -0.473 (inactive) | -8.2e-05 (inactive) | 0.00553 (inactive) | inactive | -5.2% (inactive) |
| Cc1nn(CC(=O)N2CCOCC2)c(=O)c2ccccc12 | 584 | -9.1% (inactive) | -72.8% (inactive) | 135 | 1.52 | -1.31 | 0.975 | 12.8% (inactive) | -0.524 (inactive) | -0.000146 (inactive) | 0.00441 (inactive) | inactive | -9.34% (inactive) |
| Cc1c(O)c(CN2CCCC2)cc2c1oc(=O)c1ccccc12 | 602 | 3.3% (inactive) | 92.9% (active) | 77.2 | 0.99 | 0.189 | -0.00827 | -8.95% (inactive) | -0.44 (inactive) | -2.9e-05 (inactive) | 0.00331 (inactive) | inactive | 17.4% (inactive) |
| CC(NC(=O)Nc1ncccn1)(C(F)(F)F)C(F)(F)F | 705 | -8.4% (inactive) | -9.7% (inactive) | 107 | -2.34 | 2.27 | -1.54 | 3.97% (inactive) | -0.481 (inactive) | -0.000112 (inactive) | 0.00693 (inactive) | inactive | -10.4% (inactive) |
| Cc1nn(CC(=O)NCCN2CCOCC2)c(=O)c2ccccc12 | 472 | 4.4% (inactive) | -0.8% (inactive) | 116 | -1.02 | -0.0587 | 0.79 | 5.95% (inactive) | -0.469 (inactive) | -3.4e-05 (inactive) | 0.00615 (inactive) | inactive | 27.9% (inactive) |
| CCC(CC)c1nc2cc(OC)c(OC)cc2c(=O)o1 | 581 | 0.1% (inactive) | -54% (inactive) | 126 | -1.01 | -1.15 | 0.697 | -4.59% (inactive) | -0.451 (inactive) | -0.000112 (inactive) | 0.00503 (inactive) | inactive | 0.563% (inactive) |
